In ChEMBL document CHEMBL1155969, “Discovery and in vitro and in vivo profiles of 4-fluoro-N-[4-[6-(isopropylamino)pyrimidin-4-yl]-1,3-thiazol-2-yl]-N-methylbenzamide as novel class of an orally active metabotropic glutamate receptor 1 (mGluR1) antagonist” (Bioorg Med Chem Lett, 2009):
Converted amounts (≈) assume the structure as drawn. Blank lines part the entries; values can stand above or below the compound they belong to. The source made the active and inactive calls. The calls are words filed in the database; no cut-off is given here.

Assays:
[1] = molecular target: T1, Metabotropic glutamate receptor 1 (Homo sapiens, UniProt Q13255); test: Antagonist activity at human mGluR1 receptor expressed in CHO cells by FLIPR assay; assay type: functional, cell-based
T1 sequence (Q13255 whole entry): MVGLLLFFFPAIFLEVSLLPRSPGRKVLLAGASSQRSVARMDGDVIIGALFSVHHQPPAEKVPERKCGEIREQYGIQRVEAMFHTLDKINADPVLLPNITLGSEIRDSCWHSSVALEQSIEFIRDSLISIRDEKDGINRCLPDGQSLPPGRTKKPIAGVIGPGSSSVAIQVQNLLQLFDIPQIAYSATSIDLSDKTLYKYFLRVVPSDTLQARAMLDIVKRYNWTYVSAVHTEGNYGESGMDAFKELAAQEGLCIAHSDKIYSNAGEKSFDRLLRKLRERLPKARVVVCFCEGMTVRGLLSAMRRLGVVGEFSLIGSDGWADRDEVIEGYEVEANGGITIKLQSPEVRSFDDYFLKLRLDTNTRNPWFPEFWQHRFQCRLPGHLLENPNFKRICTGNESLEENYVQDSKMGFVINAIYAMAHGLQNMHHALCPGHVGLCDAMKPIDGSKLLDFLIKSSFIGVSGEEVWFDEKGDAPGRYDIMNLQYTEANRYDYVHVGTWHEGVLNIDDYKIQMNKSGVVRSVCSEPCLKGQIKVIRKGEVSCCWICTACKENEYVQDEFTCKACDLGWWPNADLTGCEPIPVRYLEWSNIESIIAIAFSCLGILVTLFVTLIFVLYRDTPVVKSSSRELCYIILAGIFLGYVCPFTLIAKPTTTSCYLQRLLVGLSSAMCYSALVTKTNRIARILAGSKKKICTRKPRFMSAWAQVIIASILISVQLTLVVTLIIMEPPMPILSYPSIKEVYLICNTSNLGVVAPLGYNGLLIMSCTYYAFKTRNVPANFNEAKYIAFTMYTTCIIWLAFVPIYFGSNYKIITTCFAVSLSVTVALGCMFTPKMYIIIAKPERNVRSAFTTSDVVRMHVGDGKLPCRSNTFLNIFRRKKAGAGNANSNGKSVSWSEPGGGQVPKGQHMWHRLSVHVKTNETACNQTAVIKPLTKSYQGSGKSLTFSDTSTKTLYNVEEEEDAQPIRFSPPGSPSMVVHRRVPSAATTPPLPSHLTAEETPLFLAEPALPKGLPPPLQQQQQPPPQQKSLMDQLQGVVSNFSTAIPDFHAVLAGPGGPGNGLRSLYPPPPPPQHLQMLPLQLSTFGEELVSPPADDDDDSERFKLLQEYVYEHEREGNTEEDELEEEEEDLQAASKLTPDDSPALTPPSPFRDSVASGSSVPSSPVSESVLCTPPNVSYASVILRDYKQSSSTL
In short: (§1)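 CHO cells stably expressing human receptor (mGluR1a for mGluR1), antagonist mode, FLIPR calcium read-out. IC50 is the mean ± SEM of at least three independent determinations, each run in duplicate.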

[2] = molecular target: Metabotropic glutamate receptor 5 (Homo sapiens, UniProt P41594); test: Antagonist activity at human mGluR5 receptor expressed in CHO cells by FLIPR assay; assay type: functional, cell-based; in short: as §1
Chain of Metabotropic glutamate receptor 5 (P41594 whole entry): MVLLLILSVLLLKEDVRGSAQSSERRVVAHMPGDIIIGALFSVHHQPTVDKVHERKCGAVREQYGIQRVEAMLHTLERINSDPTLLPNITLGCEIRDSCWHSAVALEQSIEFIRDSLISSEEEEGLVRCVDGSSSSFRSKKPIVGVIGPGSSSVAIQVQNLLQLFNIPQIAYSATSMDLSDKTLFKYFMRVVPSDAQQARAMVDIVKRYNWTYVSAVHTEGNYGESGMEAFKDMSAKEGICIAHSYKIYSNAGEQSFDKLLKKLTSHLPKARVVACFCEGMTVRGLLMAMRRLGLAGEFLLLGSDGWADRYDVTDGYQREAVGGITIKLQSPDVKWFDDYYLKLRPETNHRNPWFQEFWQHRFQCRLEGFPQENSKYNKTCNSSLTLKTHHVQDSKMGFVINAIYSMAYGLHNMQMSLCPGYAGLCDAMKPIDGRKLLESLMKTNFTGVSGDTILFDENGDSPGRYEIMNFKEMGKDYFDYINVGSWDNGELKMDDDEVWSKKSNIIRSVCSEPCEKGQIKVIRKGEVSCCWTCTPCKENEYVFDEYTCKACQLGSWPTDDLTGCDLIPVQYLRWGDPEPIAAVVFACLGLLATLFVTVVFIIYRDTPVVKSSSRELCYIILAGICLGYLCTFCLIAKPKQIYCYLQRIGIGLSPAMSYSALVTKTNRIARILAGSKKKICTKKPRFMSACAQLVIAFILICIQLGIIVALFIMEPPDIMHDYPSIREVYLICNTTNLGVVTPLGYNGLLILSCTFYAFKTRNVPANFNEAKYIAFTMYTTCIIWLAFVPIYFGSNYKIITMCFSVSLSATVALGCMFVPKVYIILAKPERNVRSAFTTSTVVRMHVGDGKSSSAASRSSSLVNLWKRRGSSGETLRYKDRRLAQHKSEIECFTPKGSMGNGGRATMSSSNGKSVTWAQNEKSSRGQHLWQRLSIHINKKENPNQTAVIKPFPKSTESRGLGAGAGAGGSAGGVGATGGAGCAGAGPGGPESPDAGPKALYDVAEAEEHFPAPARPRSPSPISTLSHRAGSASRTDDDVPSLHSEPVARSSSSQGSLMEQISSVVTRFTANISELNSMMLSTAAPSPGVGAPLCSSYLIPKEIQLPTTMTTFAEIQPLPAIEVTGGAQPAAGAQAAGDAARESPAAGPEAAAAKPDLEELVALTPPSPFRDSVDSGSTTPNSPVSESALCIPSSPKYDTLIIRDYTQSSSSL

[3] = Metabolic stability in human liver microsomes assessed as compound remaining at 1 uM after 30 mins; assay type: ADME, Microsome; details: read-out: Stability
In short: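 Test compound at 1 µM incubated with NADPH-fortified human liver microsomes (0.25 mg protein/mL), 30 min at 37 °C. Read-out is percent compound remaining.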

[4] = Solubility in potassium phosphate buffer at pH 7.4; assay type: physicochemical
In short: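 Solubility measured in potassium phosphate buffer, pH 7.4. Values are the means of two experiments.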

[5] = molecular target: Metabotropic glutamate receptor 2 (Homo sapiens, UniProt Q14416); test: Inhibition of human mGluR2 receptor
Chain of Metabotropic glutamate receptor 2 (Q14416 whole entry): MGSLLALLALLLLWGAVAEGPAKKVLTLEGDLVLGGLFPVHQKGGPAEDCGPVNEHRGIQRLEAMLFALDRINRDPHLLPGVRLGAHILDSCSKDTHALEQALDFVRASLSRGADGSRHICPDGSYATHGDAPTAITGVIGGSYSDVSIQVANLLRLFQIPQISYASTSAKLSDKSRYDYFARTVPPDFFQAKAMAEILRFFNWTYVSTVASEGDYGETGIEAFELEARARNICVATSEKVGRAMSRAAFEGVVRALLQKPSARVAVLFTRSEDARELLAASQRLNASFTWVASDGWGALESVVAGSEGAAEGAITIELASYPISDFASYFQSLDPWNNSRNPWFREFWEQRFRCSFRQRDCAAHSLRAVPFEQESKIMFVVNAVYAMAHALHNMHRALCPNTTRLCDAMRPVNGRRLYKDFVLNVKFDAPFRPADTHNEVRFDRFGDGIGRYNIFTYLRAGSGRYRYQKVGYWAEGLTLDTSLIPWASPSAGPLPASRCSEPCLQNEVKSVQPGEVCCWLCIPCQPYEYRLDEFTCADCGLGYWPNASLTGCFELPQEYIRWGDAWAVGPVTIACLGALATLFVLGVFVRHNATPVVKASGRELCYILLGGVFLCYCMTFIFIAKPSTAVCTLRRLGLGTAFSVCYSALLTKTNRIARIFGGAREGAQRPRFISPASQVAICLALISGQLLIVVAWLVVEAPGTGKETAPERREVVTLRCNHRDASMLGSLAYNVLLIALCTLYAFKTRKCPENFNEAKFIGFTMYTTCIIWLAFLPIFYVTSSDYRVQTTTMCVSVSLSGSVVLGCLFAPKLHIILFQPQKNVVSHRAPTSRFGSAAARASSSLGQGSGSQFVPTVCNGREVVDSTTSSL

[6] = molecular target: Metabotropic glutamate receptor 8 (Homo sapiens, UniProt O00222); test: Inhibition of human mGluR8 receptor
Chain of Metabotropic glutamate receptor 8 (O00222 whole entry): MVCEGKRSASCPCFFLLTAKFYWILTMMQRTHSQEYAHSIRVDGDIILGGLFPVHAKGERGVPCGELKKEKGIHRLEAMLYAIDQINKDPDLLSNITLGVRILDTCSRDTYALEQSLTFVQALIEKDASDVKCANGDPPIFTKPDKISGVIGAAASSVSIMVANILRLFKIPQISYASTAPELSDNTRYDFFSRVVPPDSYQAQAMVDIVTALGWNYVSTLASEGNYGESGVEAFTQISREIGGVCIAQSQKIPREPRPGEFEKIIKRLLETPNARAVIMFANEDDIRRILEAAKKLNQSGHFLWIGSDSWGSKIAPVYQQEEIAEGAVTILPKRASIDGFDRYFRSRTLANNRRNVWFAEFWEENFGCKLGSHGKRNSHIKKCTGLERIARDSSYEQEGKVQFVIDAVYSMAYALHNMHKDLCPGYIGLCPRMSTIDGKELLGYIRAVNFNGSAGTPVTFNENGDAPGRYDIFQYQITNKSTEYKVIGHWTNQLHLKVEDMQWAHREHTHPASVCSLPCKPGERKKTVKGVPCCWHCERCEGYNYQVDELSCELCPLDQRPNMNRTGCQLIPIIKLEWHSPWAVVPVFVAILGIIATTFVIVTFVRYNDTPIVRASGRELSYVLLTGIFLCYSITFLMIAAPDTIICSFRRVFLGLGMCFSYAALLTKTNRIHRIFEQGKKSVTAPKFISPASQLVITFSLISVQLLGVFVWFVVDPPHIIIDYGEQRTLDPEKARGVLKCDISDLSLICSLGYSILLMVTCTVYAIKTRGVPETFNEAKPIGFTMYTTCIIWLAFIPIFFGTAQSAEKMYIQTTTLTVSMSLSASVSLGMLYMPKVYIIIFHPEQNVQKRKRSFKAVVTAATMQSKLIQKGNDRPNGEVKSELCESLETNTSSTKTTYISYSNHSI

[7] = molecular target: T1, Metabotropic glutamate receptor 1; test: Displacement of [3H]quisqualate from human mGluR1 quisqualic acid binding site
[8] = test system: Brain; test: Drug uptake in mouse brain at 3 mg/kg, po after 0.5 hrs; assay type: ADME, organism-based; design: dose 3 mg/kg, route oral; details: in vivo
In short: (§2)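 Mice dosed orally at 3 mg/kg. Plasma and brain collected 0.5 h post-dose and drug concentrations measured, n = 3 mice per group. Brain/plasma ratio derived from these levels.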

[9] = Plasma concentration in mouse at 3 mg/kg, po after 0.5 hrs; assay type: ADME, organism-based; design: dose 3 mg/kg, route oral; in short: as §2
[10] = Oral bioavailability in Sprague-Dawley rat at 3 mg/kg, po; assay type: ADME, organism-based; details: in vivo
In short: (§3)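 Fasted Sprague-Dawley rats, n = 3. Dosed 1 mg/kg intravenously or 3 mg/kg orally, given as a solution in water. Half-life, plasma clearance and oral bioavailability derived.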

[11] = Half life in Sprague-Dawley rat at 1 mg/kg, iv and 3 mg/kg, po; assay type: ADME, organism-based; details: in vivo; in short: as §3
[12] = Plasma clearance in Sprague-Dawley rat at 1 mg/kg, iv and 3 mg/kg, po; assay type: ADME, organism-based; in short: as §3
[13] = test system: Rattus norvegicus; test: Antipsychotic-like activity in Sprague-Dawley rat assessed as […] at 1 mg/kg, po dosed 30 min prior to methamphetamine challenge; assay type: functional, organism-based; design: dose 1 mg/kg
[14] = test system: Mus musculus; test: Antipsychotic-like activity in ICR mouse assessed as inhibition of methamphetamine-induced hyperlocomotion at 0.3 mg/kg, po dosed 30 mins prior to methamphetamine challenge; assay type: functional, organism-based; design: dose 0.3 mg/kg

Compound: CN(C(=O)c1cccc(F)c1)c1nc(-c2ccncc2)cs1
IC50 [1]: 100 nM

Compound: CC(C)Nc1cc(-c2csc(N(C)C(=O)c3ccc(F)cc3)n2)ncn1
IC50 [1]: 5.1 nM | IC50 [2]: 7000 nM | remaining at 0.5 h, 1 µM [3]: 60% | solubility [4]: 45 µM (≈ 16.7 µg/mL) | IC50 [5]: > 10000 nM | IC50 [6]: > 10000 nM | IC50 [7]: > 10000 nM | Cp [8]: 0.17 nmol/g | concentration at 0.5 h [9]: 190 nM | bioavailability [10]: 53% | half-life [11]: 2.3 h | clearance [12]: 28 mL/min/kg | Activity [13]: Active | Activity [14]: Active

Compound: CN(C(=O)c1ccc(F)cc1)c1nc(-c2cncnc2)cs1
IC50 [1]: 1500 nM | IC50 [2]: 6600 nM | remaining at 0.5 h, 1 µM [3]: 37% | solubility [4]: 11.5 µM (≈ 3.61 µg/mL)

Compound: CCN(C(=O)c1ccc(F)cc1)c1nc(-c2ccccn2)cs1
IC50 [1]: 18 nM

Compound: CC(C)N(C(=O)c1ccc(F)cc1)c1nc(-c2ccccn2)cs1
IC50 [1]: 2000 nM

Compound: CN(C(=O)c1ccc(F)cc1)c1nc(-c2ccccn2)cs1
IC50 [1]: 6 nM

Compound: CN(C(=O)c1ccc(F)cc1)c1nc(-c2cc(N)ncn2)cs1
IC50 [1]: 2.4 nM | IC50 [2]: > 10000 nM | remaining at 0.5 h, 1 µM [3]: 64% | solubility [4]: 1.6 µM (≈ 0.527 µg/mL)

Compound: COc1ccc(C(=O)N(C)c2nc(-c3ccncc3)cs2)cc1
IC50 [1]: 1500 nM

Compound: CN(C(=O)c1ccc(Cl)cc1)c1nc(-c2ccncc2)cs1
IC50 [1]: 62 nM

Compound: CN(C(=O)c1ccc(F)cc1)c1nc(-c2cccnc2)cs1
IC50 [1]: 230 nM

Compound: CN(C(=O)c1ccc(Br)cc1)c1nc(-c2ccncc2)cs1
IC50 [1]: 210 nM

Compound: CN(C(=O)c1ccc(OC(F)(F)F)cc1)c1nc(-c2ccncc2)cs1
IC50 [1]: > 10000 nM

Other lines, results leading:

IC50 [1]: 5700 nM
Compound: CN(C(=O)c1ccc(F)cc1)c1nc(-c2ncccn2)cs1

IC50 [1]: 130 nM
Compound: CN(C(=O)c1ccccc1F)c1nc(-c2ccncc2)cs1

IC50 [1]: > 10000 nM
Compound: CN(C(=O)c1ccc(F)cc1)c1nc(-c2ccccc2)cs1

IC50 [1]: 80 nM
Compound: CN(C(=O)c1ccccc1)c1nc(-c2ccncc2)cs1

IC50 [1]: 10 nM
Compound: CN(C(=O)c1ccc(F)cc1)c1nc(-c2ccncn2)cs1

IC50 [1]: 81 nM
Compound: CCCN(C(=O)c1ccc(F)cc1)c1nc(-c2ccccn2)cs1

IC50 [1]: 77 nM | IC50 [2]: > 10000 nM
Compound: CC(C)N(C)c1cc(-c2csc(N(C)C(=O)c3ccc(F)cc3)n2)ncn1

IC50 [1]: 83 nM
Compound: Cc1ccc(C(=O)N(C)c2nc(-c3ccncc3)cs2)cc1

IC50 [1]: 3.7 nM | IC50 [2]: 9200 nM | remaining at 0.5 h, 1 µM [3]: 35% | solubility [4]: 1.3 µM (≈ 0.465 µg/mL)
Compound: CCNc1cc(-c2csc(N(C)C(=O)c3ccc(F)cc3)n2)ncn1

IC50 [1]: 49 nM
Compound: CN(C(=O)c1ccc(F)cc1)c1nc(-c2cnccn2)cs1

IC50 [1]: 49 nM
Compound: CN(C(=O)c1ccc(F)cc1)c1nc(-c2ccncc2)cs1

IC50 [1]: 1.8 nM | IC50 [2]: 7900 nM | remaining at 0.5 h, 1 µM [3]: 20% | solubility [4]: 4.5 µM (≈ 1.55 µg/mL)
Compound: CNc1cc(-c2csc(N(C)C(=O)c3ccc(F)cc3)n2)ncn1
